For 37 sequences, Tm and folding enthalpy results are on record in the array DNA melting data of Ke et al. (doi:10.1101/2024.01.08.574731).

The nature of data set [1]: melting temperature; fluorescence melt of hairpins on a sequencing array, two-state fit, raised by 9.35 °C to match UV melts. Conditions: sodium 0.088 M. The method in brief: (§1)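 Two-state fits, bootstrapped, provided melting temperature and folding enthalpy from Cy3 fluorescence normalised to pre-quench Cy3 and to control constructs. Library hairpins with annealed Cy3 and quencher oligos were imaged on a sequenced MiSeq flow cell in 50 mM Na-HEPES pH 8.0, 25 mM NaCl, at 2.5 °C intervals up to 60 °C. Four replicates were combined with inverse-variance weighting. A 9.35 °C upward shift was applied to fitted temperatures to match UV melts.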

The nature of data set [2]: folding enthalpy; higher = less favourable; fluorescence melt of hairpins on a sequencing array, two-state fit. Conditions: sodium 0.088 M. The method in brief: as §1

With AGTTTGAAAAAACT (((((....))))), the Tm in data set [1] is 33 °C. Moreover, the folding enthalpy in data set [2] is -12.1 kcal/mol.
As to GCATGCGCGAAAGCGTGC (((..(((....)))))), in data set [1], the Tm is 51.8 °C. The folding enthalpy in data set [2] was -13.4 kcal/mol.
The corresponding values for GATCTCCAGCGAGATC ((((((....)))))) are 50 °C and -30.6 kcal/mol.
Turning to GTGCTCGAAAGAGTGCAC ((((((....)))..))), the Tm in data set [1] worked out at 48.7 °C. The folding enthalpy in data set [2] was -24 kcal/mol.
The corresponding values for GATCACCCCTGTGATC ((((((....)))))) are 55.6 °C and -47.6 kcal/mol.
The corresponding values for GTGTCCGGAAACGGACGC (.(((((....))))).) are 62.5 °C and -14.6 kcal/mol.
Take GCCGCGCGAAAGCGCAGC ((.((((....)))).)): in data set [1], the Tm amounted to 64 °C. The folding enthalpy in data set [2] was -15.2 kcal/mol.
The corresponding values for GTCAACGCGAAAGCGGAC (((..(((....)))))) are 42 °C and -15.3 kcal/mol.
The corresponding values for GATCAACCGAAAGGTATC (((..(((....)))))) are 25.6 °C and -12.1 kcal/mol.
The corresponding values for GTATTACGAAAGTACTAC (((.(((....))).))) are 32.7 °C and -19.9 kcal/mol.
Take GCGGTGGCGAAAGCCCGC (((..(((....)))))): in data set [1], the Tm was 66.9 °C. Moreover, the folding enthalpy in data set [2] is -23.3 kcal/mol.
Turning to GCGAGGCGAAAGCCTGGC ((.((((....)))).)), the Tm in data set [1] came to 66.5 °C. In addition, the folding enthalpy in data set [2] was -24.8 kcal/mol.
The corresponding values for GCCTTCGAAAGAATGGC ((((((....))).))) are 49 °C and -27.2 kcal/mol.
The corresponding values for GACGACACGAAAGTGGTC (((..(((....)))))) are 41.2 °C and -15.3 kcal/mol.
Consider GATCTGTAGGCAGATC ((((((....)))))), for which, in data set [1], the Tm was determined as 51.9 °C. In addition, in data set [2], the folding enthalpy is -45 kcal/mol.
The corresponding values for GAGGGCGGAAACGCTCTC (((.(((....))).))) are 57.2 °C and -31.9 kcal/mol.
The corresponding values for CGGATCGGAAACGACCG (((.(((....)))))) are 49.8 °C and -28.2 kcal/mol.
The corresponding values for GGCATTGAAAAATGCC ((((((....)))))) are 61.5 °C and -36.2 kcal/mol.
In the case of GCTTAAGGAAACTTAGGC ((.((((....)))).)), the Tm in data set [1] is 36.3 °C. Besides, the folding enthalpy in data set [2] was -23 kcal/mol.
The corresponding values for GTTCCGAAAGGAAC (((((....))))) are 66.9 °C and -29.5 kcal/mol.
Turning to AGAACGAAAGTTCT (((((....))))), in data set [1], the Tm was 53.1 °C. In addition, in data set [2], the folding enthalpy is -19.9 kcal/mol.
The corresponding values for GATCGTGTTGACGATC ((((((....)))))) are 57.4 °C and -29.3 kcal/mol.
The corresponding values for GATTTGACGAAAGTCATC (((..(((....)))))) are 27.3 °C and -8.24 kcal/mol.
The corresponding values for GGCCCCGGAAACAGGGCC (((((.(....).))))) are 58.2 °C and -43.7 kcal/mol.
Turning to GCGGTCGGAAACGGCTGC ((.(.((....)).).)), the Tm in data set [1] is 53.4 °C. Moreover, the folding enthalpy in data set [2] was -36.8 kcal/mol.
The corresponding values for GCTCCGGGAAACCGGGGC ((.((((....)))).)) are 63.8 °C and -43 kcal/mol.
As for GATCCTCGCTAGGATC ((((((....)))))), in data set [1], the Tm worked out at 51.2 °C. Moreover, in data set [2], the folding enthalpy is -35.6 kcal/mol.
As for GCACCGGCGAAAGCCTGC (((..(((....)))))), the Tm in data set [1] amounted to 39.1 °C. For the same sequence, the folding enthalpy in data set [2] was -12.6 kcal/mol.
The corresponding values for GGGTTCGAAAGAATGCCC ((((((....)))..))) are 35.3 °C and -21.1 kcal/mol.
The corresponding values for GATCGTAGGCACGATC ((((((....)))))) are 54.2 °C and -37 kcal/mol.
The corresponding values for GGATCTGGAAACGGATCC (((((.(....).))))) are 51.6 °C and -38.4 kcal/mol.
Consider GTAGCAGGAAACTGCTGC (.(((((....))))).), for which, in data set [1], the Tm was 55.5 °C. Further, in data set [2], the folding enthalpy is -26.2 kcal/mol.
The corresponding values for TCGAAGAAATTCGA (((((....))))) are 38.7 °C and -11.1 kcal/mol.
The corresponding values for GTACGAGGAAACTTGTAC ((((.((....)).)))) are 44 °C and -37.1 kcal/mol.
The corresponding values for CTACGGAAACGTAG (((((....))))) are 49.4 °C and -24.9 kcal/mol.
With GTGTGAGGAAACTCACGC (.(((((....))))).), the Tm in data set [1] amounted to 53.3 °C. For the same sequence, the folding enthalpy in data set [2] is -35.9 kcal/mol.
The corresponding values for GCGAAAGATCGC ((((....)))) are 39.9 °C and -12.4 kcal/mol.
